Laboratory results reported in ChEMBL document CHEMBL1137747, “Fullerene derivatized s-triazine analogues as antimicrobial agents” (2009).
Converted amounts (≈) assume the structure as drawn. The source made the active and inactive calls. The calls are words filed in the database; no cut-off is given here.

What was measured:
Escherichia coli = assay: Antibacterial activity against Escherichia coli at 100 ug/ml by disk diffusion method; assay type: functional; conditions: for zone of inhibition at 100 µg/mL: read-out: IZ
How it was run: (§1)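 Agar disc diffusion on nutrient agar plates. Inoculum of […] (0.5 McFarland) spread evenly over the agar surface. Whatman filter paper discs, 6.25 mm diameter, dry-heat sterilized at 140 °C for 1 h, soaked in test solution and placed on the agar. Plates inverted and incubated 24 h at 37 °C. Solvent and growth controls and a ciprofloxacin reference run alongside. Inhibition zones measured.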

Bacillus subtilis [1] = assay: Antibacterial activity against Bacillus subtilis at 100 ug/ml by disk diffusion method; assay type: functional; conditions: read-out: IZ; how it was run: as §1
Bacillus pumilus [2] = assay: Antibacterial activity against Bacillus pumilus at 100 ug/ml by disk diffusion method; assay type: functional; conditions: read-out: IZ; how it was run: as §1
Klebsiella pneumoniae [3] = assay: Antibacterial activity against Klebsiella pneumoniae at 100 ug/ml by disk diffusion method; assay type: functional; conditions: for zone of inhibition at 100 µg/mL: read-out: IZ; how it was run: as §1
Staphylococcus aureus = assay: Antibacterial activity against Staphylococcus aureus at 100 ug/ml by disk diffusion method; assay type: functional; conditions: read-out: IZ; how it was run: as §1
Pseudomonas aeruginosa = assay: Antibacterial activity against Pseudomonas aeruginosa at 100 ug/ml by disk diffusion method; assay type: functional; conditions: for zone of inhibition at 100 µg/mL: read-out: IZ; how it was run: as §1
Bacillus pumilus [4] = assay: Antibacterial activity against Bacillus pumilus by broth dilution technique
Klebsiella pneumoniae [5] = assay: Antibacterial activity against Klebsiella pneumoniae by broth dilution technique
Bacillus subtilis [6] = assay: Antibacterial activity against Bacillus subtilis by broth dilution technique

SMILES	zone of inhibition at 100 µg/mL (Escherichia coli) [mm]	zone of inhibition at 100 µg/mL (Bacillus subtilis [1]) [mm]	zone of inhibition at 100 µg/mL (Bacillus pumilus [2]) [mm]	inhibition zone (IZ) (Klebsiella pneumoniae [3])	zone of inhibition at 100 µg/mL (Staphylococcus aureus) [mm]	zone of inhibition at 100 µg/mL (Pseudomonas aeruginosa) [mm]	zone of inhibition at 100 µg/mL (Klebsiella pneumoniae [3]) [mm]	MIC (Bacillus pumilus [4]) [µg/mL]	MIC (Klebsiella pneumoniae [5]) [µg/mL]	MIC (Bacillus subtilis [6]) [µg/mL]	inhibition zone (IZ) (Escherichia coli)	inhibition zone (IZ) (Pseudomonas aeruginosa)
Nc1nc(N)nc(N/N=C/c2ccc(C=O)cc2)n1	15	16	15	inactive	9	11	–	–	–	–	–	–
CNc1nc(N/N=C/c2ccc(C=O)cc2)nc(N(C)C)n1	12	10	11	–	10	10	12	–	–	–	–	–
O=C(O)c1cn(C2CC2)c2cc(N3CCNCC3)c(F)cc2c1=O [CIPROFLOXACIN]	27	38	36	–	22	32	19	0.25 (≈ 0.754 µM)	12.5 (≈ 37.7 µM)	0.06 (≈ 0.181 µM)	–	–
CNc1nc(NC)nc(N/N=C/c2ccc(C=O)cc2)n1	14	12	10	–	11	11	14	–	–	–	–	–
CN(C)c1nc(N/N=C/c2ccc(C=O)cc2)nc(N(C)C)n1	–	10	10	inactive	9	–	–	–	–	–	inactive	inactive
CNc1nc(N)nc(N/N=C/c2ccc(C=O)cc2)n1	15	18	13	–	9	13	15	–	–	–	–	–
